The record followed here is ChEMBL document CHEMBL5653631, “A Potent and Selective ULK1 Inhibitor Suppresses Autophagy and Sensitizes Cancer Cells to Nutrient Stress” (iScience, 2018).

A word on the inhibition: it is how much of the control response was suppressed.

Assay [1] concerns the target Serine/threonine-protein kinase 32A (Homo sapiens) (UniProt Q8WU08). The experiment in a line: Inhibition of human recombinant YANK1 at 40 nM related to control ULK1.
The target in assay [2] is T1, Ephrin type-A receptor 8 (Homo sapiens) (UniProt P29322).
T1 sequence (whole entry): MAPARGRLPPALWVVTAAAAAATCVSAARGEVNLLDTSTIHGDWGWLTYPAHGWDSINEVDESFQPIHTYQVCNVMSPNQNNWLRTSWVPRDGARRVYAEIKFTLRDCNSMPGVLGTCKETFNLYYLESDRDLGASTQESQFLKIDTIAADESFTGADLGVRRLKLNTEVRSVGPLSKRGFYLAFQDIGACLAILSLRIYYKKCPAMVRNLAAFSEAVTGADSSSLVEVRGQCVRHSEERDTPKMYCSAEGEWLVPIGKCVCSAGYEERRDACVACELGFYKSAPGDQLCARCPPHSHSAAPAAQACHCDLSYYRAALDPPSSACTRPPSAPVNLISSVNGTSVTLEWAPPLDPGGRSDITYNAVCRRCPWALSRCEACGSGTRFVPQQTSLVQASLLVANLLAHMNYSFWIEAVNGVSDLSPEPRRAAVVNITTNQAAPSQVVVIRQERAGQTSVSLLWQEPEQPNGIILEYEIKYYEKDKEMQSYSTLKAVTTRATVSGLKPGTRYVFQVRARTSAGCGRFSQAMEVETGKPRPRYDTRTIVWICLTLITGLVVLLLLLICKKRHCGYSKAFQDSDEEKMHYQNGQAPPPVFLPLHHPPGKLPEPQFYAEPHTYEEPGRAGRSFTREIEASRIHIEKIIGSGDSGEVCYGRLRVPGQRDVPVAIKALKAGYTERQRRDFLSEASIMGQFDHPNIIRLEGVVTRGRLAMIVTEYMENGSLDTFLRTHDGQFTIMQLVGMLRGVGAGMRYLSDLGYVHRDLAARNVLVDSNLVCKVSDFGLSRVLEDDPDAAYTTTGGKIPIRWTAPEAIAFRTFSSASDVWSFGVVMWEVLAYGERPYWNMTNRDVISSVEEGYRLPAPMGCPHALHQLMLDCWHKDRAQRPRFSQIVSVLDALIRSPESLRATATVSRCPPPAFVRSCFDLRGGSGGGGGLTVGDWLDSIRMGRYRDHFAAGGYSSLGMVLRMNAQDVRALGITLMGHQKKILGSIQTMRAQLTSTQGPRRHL
The experiment in a line: Inhibition of human recombinant EphA8 at 40 nM related to control ULK1.

In assay [3] the target is Dual specificity tyrosine-phosphorylation-regulated kinase 1B (Homo sapiens) (UniProt Q9Y463). The experiment in a line: Inhibition of human recombinant DYRK1B at 40 nM in presence of ATP by radiometric assay relative to control.
For assay [4], the target named is T2, Serine/threonine-protein kinase PLK4 (Homo sapiens) (UniProt O00444).
T2 sequence (whole entry): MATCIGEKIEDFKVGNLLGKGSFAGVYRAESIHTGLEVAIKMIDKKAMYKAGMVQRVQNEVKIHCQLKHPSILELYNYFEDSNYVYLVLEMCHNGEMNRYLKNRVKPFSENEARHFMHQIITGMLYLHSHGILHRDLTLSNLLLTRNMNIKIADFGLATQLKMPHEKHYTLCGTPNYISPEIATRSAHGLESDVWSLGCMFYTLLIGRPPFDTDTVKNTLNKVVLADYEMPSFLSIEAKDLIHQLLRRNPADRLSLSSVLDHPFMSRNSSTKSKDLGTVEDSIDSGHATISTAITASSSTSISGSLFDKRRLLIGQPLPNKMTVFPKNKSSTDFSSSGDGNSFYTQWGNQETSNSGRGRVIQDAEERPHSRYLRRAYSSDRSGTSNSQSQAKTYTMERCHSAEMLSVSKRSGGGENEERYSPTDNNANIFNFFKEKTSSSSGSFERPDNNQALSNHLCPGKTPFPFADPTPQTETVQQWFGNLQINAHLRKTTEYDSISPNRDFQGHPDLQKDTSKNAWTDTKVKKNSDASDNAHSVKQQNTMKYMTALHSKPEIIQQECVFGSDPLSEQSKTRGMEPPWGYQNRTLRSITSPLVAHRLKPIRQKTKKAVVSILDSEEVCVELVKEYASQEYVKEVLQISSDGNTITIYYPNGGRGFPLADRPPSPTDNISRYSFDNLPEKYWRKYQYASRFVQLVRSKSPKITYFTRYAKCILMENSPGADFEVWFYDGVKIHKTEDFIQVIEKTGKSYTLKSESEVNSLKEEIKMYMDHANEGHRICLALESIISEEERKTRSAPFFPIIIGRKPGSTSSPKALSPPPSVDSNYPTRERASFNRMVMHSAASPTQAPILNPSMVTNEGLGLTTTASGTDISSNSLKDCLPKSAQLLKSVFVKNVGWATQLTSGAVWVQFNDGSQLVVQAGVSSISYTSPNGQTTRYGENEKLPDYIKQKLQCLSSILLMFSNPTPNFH
The experiment in a line: Inhibition of human recombinant PLK4 at 40 nM in presence of ATP by radiometric assay relative to control.

For assay [5], the target named is T3, MAP kinase-activated protein kinase 5 (Homo sapiens) (UniProt Q8IW41).
T3 sequence (whole entry): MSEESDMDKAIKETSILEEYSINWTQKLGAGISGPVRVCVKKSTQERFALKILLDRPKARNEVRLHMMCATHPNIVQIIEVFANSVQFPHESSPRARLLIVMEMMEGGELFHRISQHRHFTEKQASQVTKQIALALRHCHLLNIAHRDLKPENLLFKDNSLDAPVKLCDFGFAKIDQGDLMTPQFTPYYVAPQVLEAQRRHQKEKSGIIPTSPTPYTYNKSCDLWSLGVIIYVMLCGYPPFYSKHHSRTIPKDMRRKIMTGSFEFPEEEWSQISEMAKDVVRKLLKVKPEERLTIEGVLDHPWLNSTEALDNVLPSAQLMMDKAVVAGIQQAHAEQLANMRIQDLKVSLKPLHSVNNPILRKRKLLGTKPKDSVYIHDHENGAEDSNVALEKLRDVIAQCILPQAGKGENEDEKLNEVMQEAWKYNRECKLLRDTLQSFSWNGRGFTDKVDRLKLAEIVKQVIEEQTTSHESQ
Nature of the assay: Inhibition of human recombinant MAPKAPK5 at 40 nM in presence of ATP by radiometric assay relative to control.

Assay [6] deals with Protein-tyrosine kinase 6 (Homo sapiens) (UniProt Q13882). The experiment in a line: Inhibition of human recombinant BRK at 500 nM in presence of ATP by radiometric assay relative to control. Summed up: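 Part of a radiometric in vitro activity panel of 327 recombinant human kinases. Each kinase was tested in duplicate at one inhibitor concentration. Activity remaining was expressed as a percentage of the vehicle control, and percent inhibition was taken as 100 minus that value.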

Assay [7] deals with Epithelial discoidin domain-containing receptor 1 (Homo sapiens) (UniProt Q08345). Nature of the assay: Inhibition of human recombinant DDR1 at 15 nM related to control ULK1.
Assay [8] deals with Serine/threonine-protein kinase D2 (Homo sapiens) (UniProt Q9BZL6). Nature of the assay: Inhibition of human recombinant PKD2 at 15 nM in presence of ATP by radiometric assay relative to control.
Serine/threonine-protein kinase D2 (Homo sapiens), sequence (Q9BZL6 whole entry, looked up): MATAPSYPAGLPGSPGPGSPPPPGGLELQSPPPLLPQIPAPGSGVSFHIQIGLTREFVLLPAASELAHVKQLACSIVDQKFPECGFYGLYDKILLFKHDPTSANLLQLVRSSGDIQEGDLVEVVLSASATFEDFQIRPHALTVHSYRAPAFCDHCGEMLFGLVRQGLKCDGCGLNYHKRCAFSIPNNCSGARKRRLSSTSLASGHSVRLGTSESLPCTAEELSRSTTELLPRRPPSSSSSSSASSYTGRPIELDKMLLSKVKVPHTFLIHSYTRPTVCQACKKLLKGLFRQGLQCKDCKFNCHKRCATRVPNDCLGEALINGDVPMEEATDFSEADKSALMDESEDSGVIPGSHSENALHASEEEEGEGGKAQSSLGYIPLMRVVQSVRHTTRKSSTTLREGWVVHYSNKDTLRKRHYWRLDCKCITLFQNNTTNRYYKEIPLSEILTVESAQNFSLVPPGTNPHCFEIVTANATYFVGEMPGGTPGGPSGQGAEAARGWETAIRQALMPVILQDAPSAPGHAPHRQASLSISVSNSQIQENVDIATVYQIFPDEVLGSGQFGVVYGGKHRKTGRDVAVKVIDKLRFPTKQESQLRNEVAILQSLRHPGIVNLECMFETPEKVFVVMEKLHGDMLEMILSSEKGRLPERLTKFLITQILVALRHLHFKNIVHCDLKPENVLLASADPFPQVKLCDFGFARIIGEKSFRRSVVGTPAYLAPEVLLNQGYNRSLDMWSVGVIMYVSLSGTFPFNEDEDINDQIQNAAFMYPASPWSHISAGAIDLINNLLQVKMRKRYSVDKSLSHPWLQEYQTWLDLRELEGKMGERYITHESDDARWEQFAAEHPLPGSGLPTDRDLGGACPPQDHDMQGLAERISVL

Serine/threonine-protein kinase 32A (Homo sapiens), sequence (Q8WU08 whole entry): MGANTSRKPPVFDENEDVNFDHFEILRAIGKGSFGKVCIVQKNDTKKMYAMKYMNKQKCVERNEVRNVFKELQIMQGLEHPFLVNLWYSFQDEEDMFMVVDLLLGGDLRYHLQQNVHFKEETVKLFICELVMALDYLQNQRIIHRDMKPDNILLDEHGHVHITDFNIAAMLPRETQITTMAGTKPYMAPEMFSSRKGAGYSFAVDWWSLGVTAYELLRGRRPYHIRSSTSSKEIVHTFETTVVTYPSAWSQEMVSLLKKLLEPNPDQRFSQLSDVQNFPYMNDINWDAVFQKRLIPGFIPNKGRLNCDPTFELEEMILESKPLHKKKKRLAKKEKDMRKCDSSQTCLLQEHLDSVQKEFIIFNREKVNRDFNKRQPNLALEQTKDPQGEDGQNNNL
Dual specificity tyrosine-phosphorylation-regulated kinase 1B (Homo sapiens), sequence (Q9Y463 whole entry, looked up): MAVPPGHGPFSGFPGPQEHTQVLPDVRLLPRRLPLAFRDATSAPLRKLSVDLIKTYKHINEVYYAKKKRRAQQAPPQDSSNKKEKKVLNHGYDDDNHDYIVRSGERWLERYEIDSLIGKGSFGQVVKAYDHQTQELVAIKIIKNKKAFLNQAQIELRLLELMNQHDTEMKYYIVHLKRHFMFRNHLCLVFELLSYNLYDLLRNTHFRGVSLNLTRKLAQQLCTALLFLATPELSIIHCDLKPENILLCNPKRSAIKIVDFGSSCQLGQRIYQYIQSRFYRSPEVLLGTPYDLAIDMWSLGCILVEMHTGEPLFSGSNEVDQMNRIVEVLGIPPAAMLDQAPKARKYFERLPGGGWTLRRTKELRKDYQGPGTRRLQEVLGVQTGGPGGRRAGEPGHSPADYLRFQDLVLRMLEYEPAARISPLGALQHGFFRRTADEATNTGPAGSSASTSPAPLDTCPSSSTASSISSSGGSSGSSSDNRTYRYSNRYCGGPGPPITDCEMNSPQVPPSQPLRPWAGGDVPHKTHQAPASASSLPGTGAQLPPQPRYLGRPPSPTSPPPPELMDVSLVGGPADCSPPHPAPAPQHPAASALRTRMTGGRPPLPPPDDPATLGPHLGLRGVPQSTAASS
Epithelial discoidin domain-containing receptor 1 (Homo sapiens), sequence (Q08345 whole entry, the tested form may be a part): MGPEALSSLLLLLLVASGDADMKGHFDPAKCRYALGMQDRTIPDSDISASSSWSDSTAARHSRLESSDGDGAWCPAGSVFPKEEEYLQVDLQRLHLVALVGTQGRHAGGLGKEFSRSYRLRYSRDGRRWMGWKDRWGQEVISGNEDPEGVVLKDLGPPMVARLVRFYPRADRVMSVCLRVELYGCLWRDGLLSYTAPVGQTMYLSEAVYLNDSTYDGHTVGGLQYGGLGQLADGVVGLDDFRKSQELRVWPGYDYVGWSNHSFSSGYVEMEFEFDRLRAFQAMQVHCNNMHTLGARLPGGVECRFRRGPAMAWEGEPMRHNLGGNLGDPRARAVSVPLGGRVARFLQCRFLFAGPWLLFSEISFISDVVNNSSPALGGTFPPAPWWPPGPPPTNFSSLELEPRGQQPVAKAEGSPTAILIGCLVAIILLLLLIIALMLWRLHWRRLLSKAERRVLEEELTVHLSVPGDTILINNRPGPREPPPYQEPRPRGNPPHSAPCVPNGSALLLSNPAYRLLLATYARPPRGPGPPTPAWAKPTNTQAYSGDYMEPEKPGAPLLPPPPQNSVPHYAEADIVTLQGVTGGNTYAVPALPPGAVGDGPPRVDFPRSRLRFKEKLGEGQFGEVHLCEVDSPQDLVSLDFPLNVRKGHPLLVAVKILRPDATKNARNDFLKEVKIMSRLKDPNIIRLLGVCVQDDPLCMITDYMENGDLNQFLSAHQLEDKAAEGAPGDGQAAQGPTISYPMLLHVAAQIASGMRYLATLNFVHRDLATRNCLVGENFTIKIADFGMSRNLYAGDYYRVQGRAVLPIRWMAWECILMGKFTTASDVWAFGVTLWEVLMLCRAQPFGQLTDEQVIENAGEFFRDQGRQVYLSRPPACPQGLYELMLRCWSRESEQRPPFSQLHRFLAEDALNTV
Protein-tyrosine kinase 6 (Homo sapiens), sequence (Q13882 whole entry, looked up): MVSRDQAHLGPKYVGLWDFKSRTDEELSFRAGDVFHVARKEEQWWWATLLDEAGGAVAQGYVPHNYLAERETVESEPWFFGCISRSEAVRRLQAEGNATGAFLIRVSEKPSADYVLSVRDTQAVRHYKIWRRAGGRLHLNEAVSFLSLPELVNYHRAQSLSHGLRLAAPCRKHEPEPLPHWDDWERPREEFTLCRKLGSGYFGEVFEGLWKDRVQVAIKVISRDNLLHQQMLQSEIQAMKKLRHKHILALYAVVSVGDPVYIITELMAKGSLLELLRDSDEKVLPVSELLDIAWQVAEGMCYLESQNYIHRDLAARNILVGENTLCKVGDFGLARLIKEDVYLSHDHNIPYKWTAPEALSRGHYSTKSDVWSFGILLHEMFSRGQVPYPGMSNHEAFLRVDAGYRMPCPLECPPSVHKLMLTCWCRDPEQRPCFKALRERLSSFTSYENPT

In the case of `O=C(N[C@@H](C1CC1)C(F)(F)F)c1cc(-c2cnn3cc(-c4ccc(F)cc4)cnc23)cs1`, the fold change (FC) came out at 0.05 in assay [1] and 0 in assay [2]. Besides, the inhibition came out at 31% in assay [3], 7% in assay [4] and 0% in assay [5].

For `CNC(=O)c1ccccc1Oc1nc(Nc2cc(OC)c(OC)c(OC)c2)ncc1Br`, the inhibition in assay [6] was determined as 2%.

Regarding `CC(C)[C@H](NC(=O)c1cc(-c2cnn3cc(-c4ccc(OCCN5CCCCC5)cc4)cnc23)cs1)C(F)(F)F`, the fold change (FC) in assay [7] was 0.89. The inhibition in assay [8] is 0%.
